The source of these data is ChEMBL document CHEMBL4130523, “Targeting the Allosteric Site of Oncoprotein BCR-ABL as an Alternative Strategy for Effective Target Protein Degradation” (ACS Med Chem Lett, 2017).

Activity calls are given as the source filed them. No cut-off for these calls is given here.

Assay [1] addresses T1, Bcr/Abl fusion protein (Homo sapiens) (UniProt P00519+P11274). The assay can be described thus: Inhibition of BCR-ABL in human K562 cells assessed as reduction in CrkL phosphorylation at 100 nM after 6 hrs by Western blot analysis. The class given is cell-based. The gist of the method:
(§1)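 K562 cells were exposed to 100 nM compound for 6 h. Lysates were immunoblotted for phosphorylated STAT5 and phosphorylated CrkL, which are BCR-ABL substrates, alongside phosphorylated BCR-ABL.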
Background: In western blotting, separated proteins are transferred to a membrane and probed.

For assay [2], the target named is Tyrosine-protein kinase ABL1 (Homo sapiens, UniProt P00519). Put plainly: Inhibition of recombinant human His-tagged full length ABL1 allosteric site expressed in baculovirus expression system by TR-FRET assay.
Assay [3] concerns the target T1, Bcr/Abl fusion protein (Homo sapiens). Put plainly: Inhibition of BCR-ABL in human K562 cells assessed as reduction in STAT5 phosphorylation at 100 nM after 6 hrs by Western blot analysis. The class given is cell-based. The gist of the method: as §1
Assay [4] shares this target. Put plainly: Inhibition of BCR-ABL phosphorylation in human K562 cells at 100 nM after 6 hrs by Western blot analysis relative to beta-actin. The class given is cell-based.
The next assay has as its system KCL-22. Put plainly: Growth inhibition of human KCL22 cells up to 1000 nM after 48 hrs by WST-8 assay. The class given is functional, cell-based. The method, boiled down:
(§2)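 Cells exposed for 48 h to a graded concentration series of compound. Growth was read per well and reported as mean ± standard deviation of triplicate (n = 3) determinations.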
On the technique in general: Tetrazolium dyes change colour on reduction, which living cells bring about.

Another assay deals with Jurkat. Put plainly: Growth inhibition of human Jurkat cells up to 1000 nM after 48 hrs by WST-8 assay. The assay is classed as functional, cell-based. The method, boiled down: as §2
The next assay has as its system MOLT-4. Put plainly: Growth inhibition of human MOLT4 cells up to 1000 nM after 48 hrs by WST-8 assay. The class given is functional, cell-based. The method, boiled down: as §2
Assay [5] deals with K562. Put plainly: Growth inhibition of human K562 cells at >= 100 nM after 48 hrs by WST-8 assay. The assay is classed as functional, cell-based. The gist of the method:
as §2

Assay [6] deals with Baculoviral IAP repeat-containing protein 2 (Homo sapiens, UniProt Q13490). Put plainly: Inhibition of recombinant human His-tagged cIAP1 (Leu250 to Gly350 residues) expressed in Escherichia coli by TR-FRET assay. Background: TR-FRET usually uses a lanthanide donor and a delayed reading to cut background.
The target in assay [7] is Baculoviral IAP repeat-containing protein 2/Tyrosine-protein kinase ABL1/Breakpoint cluster region protein (Homo sapiens) (UniProt P00519+P11274+Q13490). The assay can be described thus: Induction of cIAP1-mediated BCR-ABL degradation in human K562 cells at 100 nM after 6 hrs by Western blot analysis relative to beta-actin. The assay is classed as cell-based. The method, boiled down: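 K562 cells were treated for 6 h with test agent at graded concentrations, or with IAP ligand 4 at 10 μM as competitor. BCR-ABL was then immunoblotted. BCR-ABL band intensity was normalized to β-actin and expressed relative to a vehicle control set at 100. Means ± standard deviation, n = 3.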

The target of assay [8] is E3 ubiquitin-protein ligase XIAP (Homo sapiens, UniProt P98170). The assay can be described thus: Inhibition of recombinant human His-tagged XIAP (Asn252 to Thr356 residues) expressed in Escherichia coli by TR-FRET assay.
For assay [9], the target named is Baculoviral IAP repeat-containing protein 3 (Homo sapiens, UniProt Q13489). Put plainly: Inhibition of recombinant human His-tagged cIAP2 (Gln238 to Ser349 residues) expressed in Escherichia coli by TR-FRET assay.
Assay [10] concerns K562. Put plainly: Growth inhibition of human K562 cells up to 1000 nM after 48 hrs by WST-8 assay. The class given is functional, cell-based. The method, boiled down:
as §2

As a reminder, the IC50 is the concentration at which inhibition is half-maximal.

Sequence of Tyrosine-protein kinase ABL1 (P00519 whole entry, the tested form may be a part): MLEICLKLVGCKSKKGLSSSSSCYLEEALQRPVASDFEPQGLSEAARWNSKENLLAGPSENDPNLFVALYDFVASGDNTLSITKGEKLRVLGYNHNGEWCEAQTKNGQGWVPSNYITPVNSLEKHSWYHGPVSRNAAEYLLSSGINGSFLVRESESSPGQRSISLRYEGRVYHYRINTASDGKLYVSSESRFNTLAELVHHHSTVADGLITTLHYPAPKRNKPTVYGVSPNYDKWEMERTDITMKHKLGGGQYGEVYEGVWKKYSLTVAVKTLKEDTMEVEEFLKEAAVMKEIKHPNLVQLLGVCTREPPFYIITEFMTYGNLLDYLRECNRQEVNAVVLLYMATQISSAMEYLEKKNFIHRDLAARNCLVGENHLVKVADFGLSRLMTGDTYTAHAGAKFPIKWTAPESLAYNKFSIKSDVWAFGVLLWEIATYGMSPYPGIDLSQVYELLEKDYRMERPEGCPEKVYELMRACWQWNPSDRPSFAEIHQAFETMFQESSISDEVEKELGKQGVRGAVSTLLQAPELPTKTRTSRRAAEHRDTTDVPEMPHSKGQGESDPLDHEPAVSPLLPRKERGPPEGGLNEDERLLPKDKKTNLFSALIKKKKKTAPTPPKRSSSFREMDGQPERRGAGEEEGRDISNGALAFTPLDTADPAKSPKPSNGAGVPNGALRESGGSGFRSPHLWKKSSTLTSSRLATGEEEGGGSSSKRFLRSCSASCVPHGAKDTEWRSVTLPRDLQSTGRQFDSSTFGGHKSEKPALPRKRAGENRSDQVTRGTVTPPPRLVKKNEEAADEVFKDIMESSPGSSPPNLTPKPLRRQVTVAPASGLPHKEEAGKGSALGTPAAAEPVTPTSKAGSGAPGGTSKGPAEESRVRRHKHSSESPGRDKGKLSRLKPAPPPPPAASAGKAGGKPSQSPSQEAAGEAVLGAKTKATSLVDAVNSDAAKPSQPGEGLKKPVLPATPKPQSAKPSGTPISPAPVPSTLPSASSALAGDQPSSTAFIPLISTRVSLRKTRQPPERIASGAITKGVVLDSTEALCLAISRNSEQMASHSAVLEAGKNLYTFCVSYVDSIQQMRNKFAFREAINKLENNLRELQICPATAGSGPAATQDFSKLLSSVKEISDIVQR
T1 sequence (P00519 whole entry, looked up, the tested form may be a part): as the sequence (P00519 whole entry, the tested form may be a part) above
T1 sequence (P11274 whole entry, looked up, the tested form may be a part): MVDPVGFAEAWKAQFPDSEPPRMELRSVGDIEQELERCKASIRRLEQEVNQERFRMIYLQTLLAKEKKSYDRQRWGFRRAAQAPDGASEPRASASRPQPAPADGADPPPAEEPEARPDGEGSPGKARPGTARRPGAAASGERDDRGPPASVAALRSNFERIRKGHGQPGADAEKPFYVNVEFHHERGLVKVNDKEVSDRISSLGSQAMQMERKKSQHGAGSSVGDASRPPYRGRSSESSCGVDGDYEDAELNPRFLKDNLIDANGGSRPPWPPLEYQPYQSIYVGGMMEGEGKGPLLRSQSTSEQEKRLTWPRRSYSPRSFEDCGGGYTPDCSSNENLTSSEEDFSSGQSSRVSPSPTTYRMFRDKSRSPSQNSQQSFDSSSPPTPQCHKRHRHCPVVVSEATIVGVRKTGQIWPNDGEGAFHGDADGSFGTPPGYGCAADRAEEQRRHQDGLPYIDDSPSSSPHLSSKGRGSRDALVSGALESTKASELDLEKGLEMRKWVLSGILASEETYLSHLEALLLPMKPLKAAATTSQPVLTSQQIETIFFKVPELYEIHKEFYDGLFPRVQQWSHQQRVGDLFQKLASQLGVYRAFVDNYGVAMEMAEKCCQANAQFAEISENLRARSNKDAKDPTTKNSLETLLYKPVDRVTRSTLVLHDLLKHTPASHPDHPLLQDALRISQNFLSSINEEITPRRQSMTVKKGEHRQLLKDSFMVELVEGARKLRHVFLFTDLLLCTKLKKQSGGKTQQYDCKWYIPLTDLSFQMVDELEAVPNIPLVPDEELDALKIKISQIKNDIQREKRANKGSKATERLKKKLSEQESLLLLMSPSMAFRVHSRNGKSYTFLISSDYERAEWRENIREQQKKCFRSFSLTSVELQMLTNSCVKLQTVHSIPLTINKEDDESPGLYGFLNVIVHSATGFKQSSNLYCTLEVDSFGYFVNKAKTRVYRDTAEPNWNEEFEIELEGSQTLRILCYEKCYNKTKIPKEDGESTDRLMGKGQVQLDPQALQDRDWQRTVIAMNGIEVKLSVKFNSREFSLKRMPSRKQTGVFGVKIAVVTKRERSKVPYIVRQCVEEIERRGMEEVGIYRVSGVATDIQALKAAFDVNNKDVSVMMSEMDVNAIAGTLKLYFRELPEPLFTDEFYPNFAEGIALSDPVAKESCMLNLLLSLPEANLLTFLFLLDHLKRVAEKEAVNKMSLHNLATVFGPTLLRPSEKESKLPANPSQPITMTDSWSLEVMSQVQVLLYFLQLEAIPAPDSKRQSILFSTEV
Sequence of Baculoviral IAP repeat-containing protein 2 (Q13490 whole entry): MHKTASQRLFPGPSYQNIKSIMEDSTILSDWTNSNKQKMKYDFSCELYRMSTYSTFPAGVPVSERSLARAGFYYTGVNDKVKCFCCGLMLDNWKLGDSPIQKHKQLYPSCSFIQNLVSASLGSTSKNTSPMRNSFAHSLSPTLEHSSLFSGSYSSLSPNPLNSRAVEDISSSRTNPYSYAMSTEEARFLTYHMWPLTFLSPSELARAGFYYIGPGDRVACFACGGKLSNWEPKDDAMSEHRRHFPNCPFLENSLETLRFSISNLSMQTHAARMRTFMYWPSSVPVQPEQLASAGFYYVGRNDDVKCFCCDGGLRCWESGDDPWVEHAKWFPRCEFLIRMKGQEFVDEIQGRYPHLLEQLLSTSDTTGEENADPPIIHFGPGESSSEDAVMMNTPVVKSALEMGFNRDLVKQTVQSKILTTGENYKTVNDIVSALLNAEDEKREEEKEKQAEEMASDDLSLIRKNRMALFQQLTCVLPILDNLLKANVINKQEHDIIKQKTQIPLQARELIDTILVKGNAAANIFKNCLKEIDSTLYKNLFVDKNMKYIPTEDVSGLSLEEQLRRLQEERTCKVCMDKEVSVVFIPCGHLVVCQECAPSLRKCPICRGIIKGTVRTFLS
Sequence of E3 ubiquitin-protein ligase XIAP (P98170 whole entry): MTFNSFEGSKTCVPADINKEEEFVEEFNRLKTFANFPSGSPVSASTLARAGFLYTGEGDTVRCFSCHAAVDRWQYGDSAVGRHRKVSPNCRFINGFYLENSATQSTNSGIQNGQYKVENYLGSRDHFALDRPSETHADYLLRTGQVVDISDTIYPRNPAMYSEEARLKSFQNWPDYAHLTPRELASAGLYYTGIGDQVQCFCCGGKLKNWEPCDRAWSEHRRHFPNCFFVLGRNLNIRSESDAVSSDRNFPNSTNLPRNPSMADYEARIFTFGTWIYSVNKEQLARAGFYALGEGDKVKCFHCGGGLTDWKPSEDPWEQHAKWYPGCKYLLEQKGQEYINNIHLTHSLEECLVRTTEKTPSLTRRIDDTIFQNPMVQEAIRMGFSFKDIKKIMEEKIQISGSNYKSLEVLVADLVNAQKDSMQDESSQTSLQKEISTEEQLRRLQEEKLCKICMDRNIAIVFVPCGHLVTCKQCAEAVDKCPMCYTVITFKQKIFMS
Sequence of Baculoviral IAP repeat-containing protein 2/Tyrosine-protein kinase ABL1/Breakpoint cluster region protein (Homo sapiens) (P00519 whole entry, looked up): as the sequence (P00519 whole entry, the tested form may be a part) above
Sequence of Baculoviral IAP repeat-containing protein 2/Tyrosine-protein kinase ABL1/Breakpoint cluster region protein (Homo sapiens) (P11274 whole entry, looked up): as the sequence (P11274 whole entry, looked up, the tested form may be a part) above
Sequence of Baculoviral IAP repeat-containing protein 2/Tyrosine-protein kinase ABL1/Breakpoint cluster region protein (Homo sapiens) (Q13490 whole entry, looked up): as the sequence (Q13490 whole entry) above
Sequence of Baculoviral IAP repeat-containing protein 3 (Q13489 whole entry): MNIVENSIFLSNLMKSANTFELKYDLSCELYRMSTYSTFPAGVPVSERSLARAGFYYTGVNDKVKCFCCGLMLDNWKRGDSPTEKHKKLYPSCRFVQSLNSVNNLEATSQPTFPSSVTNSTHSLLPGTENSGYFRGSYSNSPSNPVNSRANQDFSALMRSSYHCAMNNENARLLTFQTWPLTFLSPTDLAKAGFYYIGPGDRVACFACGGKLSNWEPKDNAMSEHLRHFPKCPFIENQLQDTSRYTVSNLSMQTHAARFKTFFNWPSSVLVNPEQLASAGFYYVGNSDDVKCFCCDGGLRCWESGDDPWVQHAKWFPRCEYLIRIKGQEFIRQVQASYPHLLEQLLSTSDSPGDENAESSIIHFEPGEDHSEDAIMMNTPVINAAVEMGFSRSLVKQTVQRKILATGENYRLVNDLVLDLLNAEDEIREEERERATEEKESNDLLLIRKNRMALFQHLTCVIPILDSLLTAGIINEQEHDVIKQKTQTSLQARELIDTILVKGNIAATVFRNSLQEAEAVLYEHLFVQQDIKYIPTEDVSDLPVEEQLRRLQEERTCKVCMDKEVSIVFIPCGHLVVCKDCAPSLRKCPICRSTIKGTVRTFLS

`COC(=O)C1CCN(c2ncc(C(=O)Nc3ccc(OC(F)(F)Cl)cc3)cc2-c2ccn[nH]2)C1` (stereo unspecified): the inhibition entry in [1] and in assay [3] was “Active” throughout. In addition, in assay [2], the IC50 worked out at 35 nM. The fold change (FC) in assay [4] came out at 92.
Turning to `CN[C@@H](C)C(=O)N[C@H](C(=O)N1CCC[C@H]1c1nc(C(=O)c2cccc(OCCOCCOCCNC(=O)C3CCN(c4ncc(C(=O)Nc5ccc(OC(F)(F)Cl)cc5)cc4-c4ccn[nH]4)C3)c2)cs1)C1CCCCC1` (stereo partly specified), the “growth inhibition (GI)” value in the assay with KCL-22 and in the assay with K562 [5] was “Active” throughout. For the same compound, the inhibition result in [1] and in [3] was “Active” each time. For the same compound, the “growth inhibition (GI)” value with Jurkat and in the assay with MOLT-4 was “inactive” each time. Besides, the IC50 in [2] was 360 nM; in assay [6], 86 nM.
For `CN[C@@H](C)C(=O)N(C)[C@H](C(=O)N1CCC[C@H]1c1nc(C(=O)c2cccc(OCCOCCOCCNC(=O)C3CCN(c4ncc(C(=O)Nc5ccc(OC(F)(F)Cl)cc5)cc4-c4ccn[nH]4)C3)c2)cs1)C1CCCCC1` (stereo partly specified), the fold change (FC) in assay [7] was 102. Besides, the half-inhibitory concentration (IC50) in assay [2] was 340 nM; in assay [6], more than 1000 nM; in assay [8], more than 1000 nM; in assay [9] it was more than 1000 nM.
Regarding `CN[C@@H](C)C(=O)N[C@H](C(=O)N1CCC[C@H]1c1nc(C(=O)c2cccc(OCCOCCOCCNC(=O)c3cccc(-c4cc(Nc5ccc(OC(F)(F)F)cc5)ncn4)c3)c2)cs1)C1CCCCC1`, the results for the IC50 in [2] and in assay [6] were 2000 nM and 220 nM, respectively.
`CN[C@@H](C)C(=O)N[C@H](C(=O)N1CCC[C@H]1c1nc(C(=O)c2cccc(OC)c2)cs1)C1CCCCC1`: the half-inhibitory concentration (IC50) in assay [6] was found to be 4.8 nM. In addition, the “growth inhibition (GI)” value in the assay with K562 [10] is “inactive”.
